Results: publication PMC3821739 (Organic & biomolecular chemistry, 2013)
Read-outs that look alike come from different tables or passages of the source.

Experiments:
RRE = conditions: cited from earlier work
[1] = test system: stem A/loop A deleted RNA; experiment: Dot blot assay with RRE IIB variant stem A/loop A deleted RNA; type: binding, HIV-1
HIV-1 RRE IIB RNA [2] = experiment: Dot blot assay, dissociation constant with wild-type RRE IIB RNA; type: binding; conditions: for loss of binding affinity compared to BPBA1: RRE IIB
[3] = molecular target: loop B/bulge A deleted RNA; experiment: Dot blot assay with RRE IIB variant loop B/bulge A deleted RNA; type: binding, HIV-1
[4] = test system: loop A(A-G)/B/bulge A deleted RNA; experiment: Dot blot assay with RRE IIB variant loop A; type: binding, HIV-1
HIV-1 RRE IIB RNA [5] = conditions: read-out: binding affinity (Kd) of hit BPBA; dot blot; cited from earlier work
RRE IIB = experiment: RNase protection; type: binding, HIV-1; conditions: on ice
Summary of the method: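 5′-³²P-labelled RRE-IIB (10 nM) mixed with unlabelled RRE-IIB (200 nM), refolded at 95 °C for 3 min, then snap-cooled on ice. Test compound added in 10 mM Tris pH 7, 100 mM KCl, 10 mM MgCl₂, then 4 hr on ice. Digestion on ice: RNase V1 0.002 U for 10 min; T1 1 U or A 20 ng for 1 hr. Stopped by precipitation, run on 12% urea PAGE with an alkaline-hydrolysis ladder, autoradiography.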

[6] = test system: loop A/B/bulge A deleted RNA; experiment: Dot blot assay with RRE IIB variant loop A/B/bulge A deleted RNA; type: binding, HIV-1
RRE IIB DNA = experiment: Dot blot assay with DNA of the same RRE IIB sequence; type: binding, HIV-1
hexaloop RNA = experiment: Dot blot assay with RRE IIB variant hexaloop RNA; type: binding, HIV-1
stem B deleted RNA = experiment: Dot blot assay with RRE IIB variant stem B deleted RNA; type: binding, HIV-1

NC[C@@H]1O[C@H](O[C@H]2[C@@H](O)[C@H](O[C@@H]3[C@@H](O)[C@H](N)C[C@H](N)[C@H]3O[C@H]3O[C@H](CN)[C@@H](O)[C@H](O)[C@H]3N)O[C@@H]2CO)[C@H](N)[C@@H](O)[C@@H]1O [neomycin B]
binding to RRE (RRE): submicromolar

(WKK)2*KBBAYWY [BPBA1]
lower affinity relative to RRE IIB [1]: > 10 fold
Kd (HIV-1 RRE IIB RNA [2]; read-out: observed Kd in the presence of competing tRNA, 10-fold molar excess of bacterial tRNA relative to RRE IIB): 2.1 µM
Kd [3]: 8.7 µM
lower affinity relative to RRE IIB [3]: 6 fold
lower affinity relative to RRE IIB [4]: > 10 fold
Kd (HIV-1 RRE IIB RNA [5]): 1.4 µM
protection of RRE IIB from cleavage by RNase A (RRE IIB; BPBA1 up to 20 µM): visibly protected U7, C21, and U36
protection of RRE IIB from cleavage by RNase T1 (RRE IIB; BPBA1 up to 20 µM): no noticeable changes in band intensity
protection of RRE IIB from cleavage by RNase V1 (RRE IIB; region A16 through G19, BPBA1 0.2 µM to 20 µM): concentration dependent protection
loss in binding affinity / selectivity relative to RRE IIB [6]: > 75 fold
selectivity toward RNA over DNA (RRE IIB DNA; RRE IIB RNA versus RRE IIB DNA): 23 fold
Kd (RRE IIB DNA; read-out: dissociation constant): 31.8 ± 6.6 µM
increase of Kd compared to the wild type (hexaloop RNA): ~ 3 fold
Kd (stem B deleted RNA): 3.7 µM

Ac(WKK)*KBBAYWY [LPBA3]
loss of binding affinity compared to BPBA1 (HIV-1 RRE IIB RNA [2]): > 50 fold

WKKGKBBAYWY [LPBA1]
loss of binding affinity compared to BPBA1 (HIV-1 RRE IIB RNA [2]): > 50 fold

WKKGKBBAYWYWKK [LPBA5]
loss of binding affinity compared to BPBA1 (HIV-1 RRE IIB RNA [2]): at least 5 fold

WKKWKKGKBBAYWY [LPBA4]
loss of binding affinity compared to BPBA1 (HIV-1 RRE IIB RNA [2]): at least 5 fold
